Active and inactive are the calls of the source. No cut-off for these calls is given here.
What was measured:
SiHa = assay: Cytotoxicity against human SiHa cells assessed as cell viability after 24 to 48 hrs by MTT assay; format: functional
Outline: (§1)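 MTT viability assay in SiHa, HeLa (cervical), MCF-7 (breast) and IMR-32 (neuroblastoma) cells, treated with conjugates over 0.25 to 8 µM for 48 h.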

[1] = Cytotoxicity against human IMR32 cells assessed as cell viability after 24 to 48 hrs by MTT assay; format: functional, IMR-32; outline: as §1
HeLa = assay: Cytotoxicity against human HeLa cells assessed as cell viability after 24 to 48 hrs by MTT assay; format: functional; outline: as §1
MCF7 [2] = assay: Cytotoxicity against human MCF7 cells assessed as cell viability after 24 to 48 hrs by MTT assay; format: functional; outline: as §1
MCF7 [3] = assay: Cell cycle arrest in human MCF7 cells assessed as accumulation at G0 phase at 4 uM after 48 hrs (reference value: 3%); format: functional
Outline: (§2)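 MCF-7 breast cancer cells exposed 48 h to 4, 8, 16 or 32 µM; doxorubicin as positive control. Cell cycle phase distribution (G0, G1, S, G2/M) read as percentage of cells; G0 fraction taken as apoptotic cells.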

MCF7 [4] = assay: Down regulation of ER alpha expression in human MCF7 cells at 4 uM after 24 hrs by luciferase reporter gene assay; format: functional, cell-based
Outline: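 MCF-7 cells first transfected with ERα construct for 48 h, then compound exposure at 4 µM for 24 h; luciferase-based read-out; etoposide and doxorubicin run as standards.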

MCF7 [5] = assay: Cell cycle arrest in human MCF7 cells assessed as accumulation at G0 phase at 16 uM after 48 hrs (reference value: 3%); format: functional; outline: as §2
MCF7 [6] = assay: Cell cycle arrest in human MCF7 cells assessed as accumulation at S phase at 8 uM after 48 hrs (reference value: 9%); format: functional; outline: as §2
MCF7 [7] = assay: Cell cycle arrest in human MCF7 cells assessed as accumulation at S phase at 32 uM after 48 hrs (reference value: 9%); format: functional; outline: as §2
MCF7 [8] = assay: Cell cycle arrest in human MCF7 cells assessed as accumulation at G1 phase at 8 uM after 48 hrs (reference value: 63%); format: functional; outline: as §2
MCF7 [9] = assay: Cell cycle arrest in human MCF7 cells assessed as accumulation at S phase at 16 uM after 48 hrs (reference value: 9%); format: functional; outline: as §2
MCF7 [10] = assay: Cell cycle arrest in human MCF7 cells assessed as accumulation at G2/M phase at 16 uM after 48 hrs (reference value: 25%); format: functional; outline: as §2
MCF7 [11] = assay: Cell cycle arrest in human MCF7 cells assessed as accumulation at G0 phase at 32 uM after 48 hrs (reference value: 3%); format: functional; outline: as §2
MCF7 [12] = assay: Cell cycle arrest in human MCF7 cells assessed as accumulation at G1 phase at 32 uM after 48 hrs (reference value: 63%); format: functional; outline: as §2
MCF7 [13] = assay: Down regulation of cyclin D expression in human MCF7 cells at 1 uM after 24 hrs by Western blot analysis; format: functional, cell-based
MCF7 [14] = assay: Cell cycle arrest in human MCF7 cells assessed as accumulation at G2/M phase at 32 uM after 48 hrs (reference value: 25%); format: functional; outline: as §2
MCF7 [15] = assay: Cell cycle arrest in human MCF7 cells assessed as accumulation at G1 phase at 4 uM after 48 hrs (reference value: 63%); format: functional; outline: as §2
MCF7 [16] = assay: Cell cycle arrest in human MCF7 cells assessed as accumulation at G2/M phase at 4 uM after 48 hrs (reference value: 25%); format: functional; outline: as §2
MCF7 [17] = assay: Cell cycle arrest in human MCF7 cells assessed as accumulation at G1 phase at 16 uM after 48 hrs (reference value: 63%); format: functional; outline: as §2
MCF7 [18] = assay: Down regulation of Bcl-2 expression in human MCF7 cells at 1 uM after 24 hrs by Western blot analysis; format: functional, cell-based
MCF7 [19] = assay: Cell cycle arrest in human MCF7 cells assessed as accumulation at G0 phase at 8 uM after 48 hrs (reference value: 3%); format: functional; outline: as §2
MCF7 [20] = assay: Cell cycle arrest in human MCF7 cells assessed as accumulation at G2/M phase at 8 uM after 48 hrs (reference value: 25%); format: functional; outline: as §2
MCF7 [21] = assay: Down regulation of survivin expression in human MCF7 cells at 1 uM after 24 hrs by Western blot analysis; format: functional, cell-based
MCF7 [22] = assay: Cell cycle arrest in human MCF7 cells assessed as accumulation at S phase at 4 uM after 48 hrs (reference value: 9%); format: functional; outline: as §2

SMILES	Activity (SiHa)	Activity [1]	Activity (HeLa)	Activity (MCF7 [2])	also measured
O=C(c1cc(-c2ccc(Cl)c(Cl)c2)n2nc(-c3ccccc3)cc2n1)N1CCN(C(=O)c2cccnc2Nc2ccc(F)cc2)CC1	5.27 µM	5.87 µM	4.27 µM	4.73 µM	
COc1ccc(Nc2ncccc2C(=O)N2CCN(C(=O)c3cc(-c4ccc(OC)cc4)n4nc(-c5ccccc5)cc4n3)CC2)cc1	4.36 µM	6.37 µM	3.72 µM	2.93 µM	
COc1cc(-c2cc(C(=O)N3CCN(C(=O)c4cccnc4Nc4ccc(F)cc4)CC3)nc3cc(-c4ccccc4)nn23)cc(OC)c1OC	5.25 µM	5.75 µM	2.57 µM	6.28 µM	
COc1ccc(Nc2ncccc2C(=O)N2CCN(C(=O)c3cc(-c4ccc(Cl)c(Cl)c4)n4nc(-c5ccccc5)cc4n3)CC2)cc1	3.92 µM	5 µM	2.64 µM	6.12 µM	
COc1ccc(Nc2ncccc2C(=O)N2CCN(C(=O)c3cc(-c4cc(OC)c(OC)c(OC)c4)n4nc(-c5ccccc5)cc4n3)CC2)cc1	3.87 µM	5.87 µM	2.85 µM	3.02 µM	
COc1ccc(-c2cc(C(=O)N3CCN(C(=O)c4cccnc4Nc4ccc(F)cc4)CC3)nc3cc(-c4ccccc4)nn23)cc1OC	5.64 µM	5.87 µM	3.16 µM	7.02 µM	
COc1ccc(-c2cc(C(=O)N3CCN(C(=O)c4cccnc4Nc4ccccc4)CC3)nc3cc(-c4ccccc4)nn23)cc1	3.33 µM	4.75 µM	2.43 µM	2.16 µM	Activity (MCF7 [3]): 1%; Activity (MCF7 [4]): Active; Activity (MCF7 [5]): 4%; Activity (MCF7 [6]): 9%; Activity (MCF7 [7]): 10%; Activity (MCF7 [8]): 57%; Activity (MCF7 [9]): 7%; Activity (MCF7 [10]): 25%; Activity (MCF7 [11]): 13%; Activity (MCF7 [12]): 38%; Activity (MCF7 [13]): Active; Activity (MCF7 [14]): 39%; Activity (MCF7 [15]): 52%; Activity (MCF7 [16]): 37%; Activity (MCF7 [17]): 64%; Activity (MCF7 [18]): Active; Activity (MCF7 [19]): 2%; Activity (MCF7 [20]): 32%; Activity (MCF7 [21]): Active; Activity (MCF7 [22]): 9%
COc1ccc(-c2cc(C(=O)N3CCN(C(=O)c4cccnc4Nc4ccccc4)CC3)nc3cc(-c4ccccc4)nn23)cc1OC	5.93 µM	6.5 µM	2.88 µM	6.12 µM	
COc1cc(-c2cc(C(=O)N3CCN(C(=O)c4cccnc4Nc4ccccc4)CC3)nc3cc(-c4ccccc4)nn23)cc(OC)c1OC	5.1 µM	7.25 µM	2.99 µM	6.93 µM	
COc1ccc(-c2cc(C(=O)N3CCN(C(=O)c4cccnc4Nc4ccc(OC)c(OC)c4)CC3)nc3cc(-c4ccccc4)nn23)cc1	3.73 µM	5.12 µM	5.87 µM	2.53 µM	
COc1ccc(Nc2ncccc2C(=O)N2CCN(C(=O)c3cc(-c4ccc(Cl)c(Cl)c4)n4nc(-c5ccccc5)cc4n3)CC2)cc1OC	3.73 µM	7.15 µM	5.11 µM	5.95 µM	
COc1cc(Nc2ncccc2C(=O)N2CCN(C(=O)c3cc(-c4ccc(Cl)c(Cl)c4)n4nc(-c5ccccc5)cc4n3)CC2)cc(OC)c1OC	3.65 µM	5.62 µM	4.52 µM	5.38 µM	
COc1ccc(Nc2ncccc2C(=O)N2CCN(C(=O)c3cc(-c4ccc(F)cc4)n4nc(-c5ccccc5)cc4n3)CC2)cc1OC	6.62 µM	5.25 µM	6.33 µM	2.69 µM	
O=C(c1cc(-c2ccc(F)cc2)n2nc(-c3ccccc3)cc2n1)N1CCN(C(=O)c2cccnc2Nc2ccc(F)cc2)CC1	7.21 µM	5.62 µM	3.86 µM	3.34 µM	
O=C(c1cc(-c2ccc(F)cc2)n2nc(-c3ccccc3)cc2n1)N1CCN(C(=O)c2cccnc2Nc2ccccc2)CC1	2.65 µM	4.65 µM	2.29 µM	1.79 µM	Activity (MCF7 [3]): 1%; Activity (MCF7 [4]): Active; Activity (MCF7 [5]): 5%; Activity (MCF7 [6]): 10%; Activity (MCF7 [7]): 9%; Activity (MCF7 [8]): 54%; Activity (MCF7 [9]): 8%; Activity (MCF7 [10]): 28%; Activity (MCF7 [11]): 9%; Activity (MCF7 [12]): 44%; Activity (MCF7 [13]): Active; Activity (MCF7 [14]): 39%; Activity (MCF7 [15]): 52%; Activity (MCF7 [16]): 38%; Activity (MCF7 [17]): 58%; Activity (MCF7 [18]): Active; Activity (MCF7 [19]): 2%; Activity (MCF7 [20]): 33%; Activity (MCF7 [21]): Active; Activity (MCF7 [22]): 8%
COc1ccc(Nc2ncccc2C(=O)N2CCN(C(=O)c3cc(-c4cc(OC)c(OC)c(OC)c4)n4nc(-c5ccccc5)cc4n3)CC2)cc1OC	3.73 µM	5.75 µM	6.08 µM	4.24 µM	
COc1ccc(-c2cc(C(=O)N3CCN(C(=O)c4cccnc4Nc4cc(OC)c(OC)c(OC)c4)CC3)nc3cc(-c4ccccc4)nn23)cc1	6.08 µM	6.62 µM	4.24 µM	3.83 µM	
COc1cccc2c1C(=O)c1c(O)c3c(c(O)c1C2=O)C[C@@](O)(C(=O)CO)C[C@@H]3O[C@H]1C[C@H](N)[C@H](O)[C@H](C)O1 [DOXORUBICIN]	3.93 µM	4.5 µM	1.25 µM	0.473 µM	Activity (MCF7 [3]): 1%; Activity (MCF7 [5]): 6%; Activity (MCF7 [6]): 9%; Activity (MCF7 [7]): 10%; Activity (MCF7 [8]): 37%; Activity (MCF7 [9]): 11%; Activity (MCF7 [10]): 49%; Activity (MCF7 [11]): 8%; Activity (MCF7 [12]): 36%; Activity (MCF7 [14]): 46%; Activity (MCF7 [15]): 44%; Activity (MCF7 [16]): 48%; Activity (MCF7 [17]): 34%; Activity (MCF7 [19]): 4%; Activity (MCF7 [20]): 50%; Activity (MCF7 [22]): 8%
COc1ccc(Nc2ncccc2C(=O)N2CCN(C(=O)c3cc(-c4ccc(OC)c(OC)c4)n4nc(-c5ccccc5)cc4n3)CC2)cc1	5.1 µM	5.87 µM	4.62 µM	2.85 µM	
COc1ccc(-c2cc(C(=O)N3CCN(C(=O)c4cccnc4Nc4cc(OC)c(OC)c(OC)c4)CC3)nc3cc(-c4ccccc4)nn23)cc1OC	7.65 µM	4.88 µM	4.24 µM	7.34 µM	
COc1ccc(Nc2ncccc2C(=O)N2CCN(C(=O)c3cc(-c4ccc(F)cc4)n4nc(-c5ccccc5)cc4n3)CC2)cc1	4.56 µM	5.37 µM	6.6 µM	8.08 µM	
COc1ccc(Nc2ncccc2C(=O)N2CCN(C(=O)c3cc(-c4ccc(OC)c(OC)c4)n4nc(-c5ccccc5)cc4n3)CC2)cc1OC	5.93 µM	5.25 µM	5.7 µM	2.61 µM	
O=C(c1cc(-c2ccc(Cl)c(Cl)c2)n2nc(-c3ccccc3)cc2n1)N1CCN(C(=O)c2cccnc2Nc2ccccc2)CC1	5.93 µM	7.87 µM	2.57 µM	5.3 µM	
COc1ccc(-c2cc(C(=O)N3CCN(C(=O)c4cccnc4Nc4ccc(F)cc4)CC3)nc3cc(-c4ccccc4)nn23)cc1	5.93 µM	5.87 µM	3.79 µM	4.97 µM	
COc1cc(Nc2ncccc2C(=O)N2CCN(C(=O)c3cc(-c4ccc(F)cc4)n4nc(-c5ccccc5)cc4n3)CC2)cc(OC)c1OC	4.07 µM	5 µM	4.31 µM	7.59 µM	

Source: ChEMBL document CHEMBL3784968, “Synthesis and mechanistic aspects of 2-anilinonicotinyl-pyrazolo[1,5-a]pyrimidine conjugates that regulate cell proliferation in MCF-7 cells via estrogen signaling” (2016)
